# Activity calls are given as the source filed them. No cut-off for these calls is given here.
# How the values were obtained:
# [1] = Cytotoxicity against african green monkey CV1 cells by MTT assay; type: cell-based; conditions: Chlorocebus aethiops, CV-1
# How it was run: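 CV-1 cells, viability read by MTT; each experiment repeated more than three times.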
# [2] = biological target: T1, Bile acid receptor (Homo sapiens) (UniProt Q96RI1); test: Binding affinity to human FXR ligand binding domain cell free system assessed as release of co-activator peptide SRC-1 after 1 hr by surface plasmon resonance method
# T1 sequence (whole entry): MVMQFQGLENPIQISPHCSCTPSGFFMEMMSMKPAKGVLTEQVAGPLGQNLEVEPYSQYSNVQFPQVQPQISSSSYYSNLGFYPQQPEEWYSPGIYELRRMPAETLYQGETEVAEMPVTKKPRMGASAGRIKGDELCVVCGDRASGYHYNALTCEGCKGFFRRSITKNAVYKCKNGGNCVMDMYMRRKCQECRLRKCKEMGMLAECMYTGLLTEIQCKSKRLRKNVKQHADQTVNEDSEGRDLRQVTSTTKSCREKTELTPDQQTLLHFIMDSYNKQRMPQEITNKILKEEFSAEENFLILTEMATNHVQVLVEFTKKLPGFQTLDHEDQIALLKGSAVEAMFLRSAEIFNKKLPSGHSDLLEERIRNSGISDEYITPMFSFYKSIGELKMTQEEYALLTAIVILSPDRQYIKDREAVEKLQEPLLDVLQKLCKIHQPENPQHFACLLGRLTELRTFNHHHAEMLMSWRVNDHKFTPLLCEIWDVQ
# How it was run: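 BIAcore SPR: hFXR LBD (4 µM) preincubated 1 h with compound plus 50 µM CDCA, then injected over a sensor chip bearing immobilized SRC-1 co-activator peptide; co-activator peptide binding to the LBD monitored.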
# Bile acid receptor = biological target: T2, Bile acid receptor (Homo sapiens, UniProt Q96RI1); test: Antagonist activity at human FXR expressed in CV-1 cells assessed as inhibition of CDCA-induced transactivation after 24 hrs by luciferase reporter gene assay; type: functional, cell-based
# T2 sequence (Q96RI1 whole entry): T1 sequence (whole entry)
# How it was run: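 CV-1 cells in DMEM with 10% resin-charcoal-stripped FBS, 24 h at 37 °C, 5% CO2, then transiently co-transfected with pCMX-hFXR, CMXβ-GAL and Tk(EcRE)6-LUC. After 24 h, compounds were co-treated with 50 µM CDCA; harvest at 24 h. Luciferase normalized to β-galactosidase. Transfections in triplicate; experiments repeated more than three times.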
# [3] = biological target: T3, Retinoic acid receptor alpha (Homo sapiens) (UniProt P10276); test: Effect on human Gal4-fused RAR alpha at 10 uM by luciferase reporter gene assay
# T3 sequence (whole entry): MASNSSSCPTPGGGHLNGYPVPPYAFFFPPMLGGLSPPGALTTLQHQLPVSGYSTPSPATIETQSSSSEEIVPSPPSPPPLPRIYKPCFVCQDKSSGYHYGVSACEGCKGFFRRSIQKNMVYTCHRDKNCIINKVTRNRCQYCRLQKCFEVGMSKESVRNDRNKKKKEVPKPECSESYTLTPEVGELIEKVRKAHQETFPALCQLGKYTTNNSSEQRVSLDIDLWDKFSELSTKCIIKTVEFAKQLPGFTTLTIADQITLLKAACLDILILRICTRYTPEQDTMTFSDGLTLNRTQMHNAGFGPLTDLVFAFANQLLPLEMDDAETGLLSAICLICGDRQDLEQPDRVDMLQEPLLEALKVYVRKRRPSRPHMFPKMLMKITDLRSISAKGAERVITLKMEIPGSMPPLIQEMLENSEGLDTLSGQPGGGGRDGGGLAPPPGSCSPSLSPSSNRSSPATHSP
# [4] = biological target: T4, Estrogen receptor (Homo sapiens) (UniProt P03372); test: Effect on human Gal4-fused ERalpha at 10 uM by luciferase reporter gene assay
# T4 sequence (whole entry): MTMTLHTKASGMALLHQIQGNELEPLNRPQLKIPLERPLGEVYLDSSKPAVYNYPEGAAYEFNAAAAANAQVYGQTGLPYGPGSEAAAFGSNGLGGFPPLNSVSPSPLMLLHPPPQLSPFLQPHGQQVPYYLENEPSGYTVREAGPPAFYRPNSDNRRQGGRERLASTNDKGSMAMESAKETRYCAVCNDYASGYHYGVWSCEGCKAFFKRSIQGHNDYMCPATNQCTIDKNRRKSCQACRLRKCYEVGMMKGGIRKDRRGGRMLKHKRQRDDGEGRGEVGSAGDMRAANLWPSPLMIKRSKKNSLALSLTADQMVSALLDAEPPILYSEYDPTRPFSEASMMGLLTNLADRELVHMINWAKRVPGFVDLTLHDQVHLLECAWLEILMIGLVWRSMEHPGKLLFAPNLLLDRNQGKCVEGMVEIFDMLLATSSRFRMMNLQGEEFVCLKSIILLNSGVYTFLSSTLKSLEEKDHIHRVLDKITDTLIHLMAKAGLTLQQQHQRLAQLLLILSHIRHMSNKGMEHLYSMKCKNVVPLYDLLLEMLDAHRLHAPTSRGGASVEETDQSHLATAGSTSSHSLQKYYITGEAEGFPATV
# [5] = biological target: T5, Glucocorticoid receptor (Homo sapiens) (UniProt P04150); test: Effect on human Gal4-fused GR at 10 uM by luciferase reporter gene assay
# T5 sequence (whole entry): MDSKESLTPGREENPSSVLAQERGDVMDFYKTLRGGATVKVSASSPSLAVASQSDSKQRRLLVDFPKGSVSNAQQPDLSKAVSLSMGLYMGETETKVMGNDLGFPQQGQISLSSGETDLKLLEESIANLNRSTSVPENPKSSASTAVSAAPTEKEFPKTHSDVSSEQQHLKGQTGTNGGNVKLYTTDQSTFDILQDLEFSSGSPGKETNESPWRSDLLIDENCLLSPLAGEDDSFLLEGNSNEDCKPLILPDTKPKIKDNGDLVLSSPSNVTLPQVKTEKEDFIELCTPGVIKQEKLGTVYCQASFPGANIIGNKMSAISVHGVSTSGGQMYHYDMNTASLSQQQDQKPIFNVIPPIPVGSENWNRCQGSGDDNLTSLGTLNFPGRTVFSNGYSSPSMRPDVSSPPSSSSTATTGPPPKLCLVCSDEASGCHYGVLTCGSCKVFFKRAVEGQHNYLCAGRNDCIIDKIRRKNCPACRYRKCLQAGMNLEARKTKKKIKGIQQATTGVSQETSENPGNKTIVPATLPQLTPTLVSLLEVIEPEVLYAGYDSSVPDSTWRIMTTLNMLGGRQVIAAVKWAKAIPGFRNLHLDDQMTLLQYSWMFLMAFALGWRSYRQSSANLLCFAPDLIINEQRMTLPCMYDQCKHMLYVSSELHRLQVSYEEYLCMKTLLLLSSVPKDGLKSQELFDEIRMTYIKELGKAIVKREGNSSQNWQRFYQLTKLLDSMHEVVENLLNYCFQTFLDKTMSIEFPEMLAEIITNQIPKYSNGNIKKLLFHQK
Compound,IC50 [1],Activity [2],IC50 (Bile acid receptor),Activity [3],Activity [4],Activity [5]
CC(C)=CCCC1=C[C@@H](C/C(C)=C/CC[C@]2(C)C=Cc3cc(O)cc(C)c3O2)OC1=O [2'-EPI-TUBERATOLIDE B],30 µM,Active,2.5 µM,inactive,inactive,inactive
CC(C)=CCCC1=C[C@@H](C/C(C)=C/CC/C(C)=C/CC2=CC(=O)C=C(C)C2=O)OC1=O [YEZOQUINOLIDE],50 µM,Active,5.9 µM,inactive,inactive,inactive
CC(C)=CCC/C(=C/CC/C(C)=C/CC[C@@]1(C)C=Cc2cc(O)cc(C)c2O1)C(=O)O [(S)-SARGACHROMENOL],56 µM,Active,17 µM,inactive,inactive,inactive
CC(=O)CC/C=C(\C)C[C@@H]1C=C(CCC=C(C)C)C(=O)O1 [TUBERATOLIDE A],> 100 µM,Active,3.9 µM,inactive,inactive,inactive
CC(C)=CCCC1=C[C@@H](C/C(C)=C/CC[C@@]2(C)C=Cc3cc(O)cc(C)c3O2)OC1=O [TUBERATOLIDE B],31 µM,Active,1.5 µM,inactive,inactive,inactive
CC(C)=CCC/C(=C/CC/C(C)=C/CC[C@]1(C)C=Cc2cc(O)cc(C)c2O1)C(=O)O [(R)-SARGACHROMENOL],45 µM,Active,9 µM,inactive,inactive,inactive
